Data published in ChEMBL document CHEMBL1121595, “Fluoroprostaglandins: synthesis and biological evaluation of the methyl esters of (+)-12-fluoro-, (-)-ent-12-fluoro-, (+)-15-epi-fluoro-, and (-)-ent-15 epi-12-fluoroprostaglandin F2 alpha” (1980).

Experiments:
Gerbillinae = assay: The compound was evaluated for the gerbil colon contraction.; format: functional
Cricetinae gen. sp. [1] = assay: The compound was evaluated for the antifertility activity in hamster.; format: functional
How it was run: (§1)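 Pregnant hamsters (80–90 g), ten per compound, mated one male per female. A single subcutaneous dose in ethanol was given on day 5 of pregnancy. The minimum effective dose is the lowest dose per hamster per day that leaves no pregnancies in the group of ten. Relative potency was derived by comparing this dose with that of natural PGF2α.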

Cricetinae gen. sp. [2] = assay: The compound was evaluated for the hamster uterine contraction.; format: functional, Cricetulus griseus
Cricetinae gen. sp. [3] = assay: The compound was evaluated for the antifertility activity in hamster; no activity observed at 50 ug; format: functional, organism-based; conditions: Cricetulus griseus; how it was run: as §1

SMILES	relative potency (Gerbillinae)	relative potency (Cricetinae gen. sp. [1])	relative potency (Cricetinae gen. sp. [2])	MED (Cricetinae gen. sp. [3])
CCCCC[C@@H](O)/C=C/[C@@]1(F)[C@H](C/C=C\CCCC(=O)OC)[C@H](O)C[C@@H]1O	0.001	0.17	0.004	
CCCCC[C@@H](O)/C=C/[C@@]1(F)[C@H](O)C[C@H](O)[C@@H]1C/C=C\CCCC(=O)OC	0.011	1	0.022	
CCCCC[C@H](O)/C=C/[C@@]1(F)[C@H](O)C[C@H](O)[C@@H]1C/C=C\CCCC(=O)OC	0.001	12.5	0.28	
CCCCC[C@H](O)/C=C/[C@@]1(F)[C@H](C/C=C\CCCC(=O)OC)[C@H](O)C[C@@H]1O	0.0002		0.0002	No activity observed at 50 ug
CCCCC[C@H](O)/C=C/[C@@]1(F)[C@H](O)C[C@H](O)[C@@H]1C/C=C\CCCC(=O)O	0.23	25	0.65	
